Measured values collected from several papers.
Compare with care: the assays were run in different laboratories.
Effect on: cell growth or viability

| Structure (SMILES) | cell line | test | setting | measurement | result |
| --- | --- | --- | --- | --- | --- |
| COc1cccc(C=NNC(=S)NN)c1OC | TZM-bl | resazurin |  | CC50 | > 12.5 µM |
| CC(=O)OC[C@H]1O[C@@H]([S-])[C@H](OC(C)=O)[C@@H](OC(C)=O)[C@@H]1OC(C)=O.CCP(CC)CC.[Au+] | THP-1 | ATP luminescence | 72 h | CC50 | 2.83 µM |
| [N-]=[N+]=N[C@]1(CO)O[C@@H](n2ccc(N)nc2=O)[C@@H](F)[C@@H]1O | Calu-3 | ATP luminescence | 72 h | CC50 | > 50 µM |
| NC(=O)c1ncn([C@@H]2O[C@H](CO)[C@@H](O)[C@H]2O)n1 | HEp-2 | CCK-8 | 5 days | CC50 | 176 µM |
| CCOC(=O)c1cc(O)c(O)c(O)c1 | MDBK | MTT | 72 h | CC50 | > 256 µg/mL |
| CN(Cc1cn(Cc2ccc(-c3nc4cc(-c5ccccc5)ccn4c3Nc3ccc(C(=O)O)cc3)cc2)nn1)c1cccc2c1C(=O)N(C1CCC(=O)NC1=O)C2=O (centres unmarked) | MCF7 |  | 72 h | CC50 | 129 µM |
| Nc1ccn([C@@H]2O[C@H](CO)[C@@H](O)C2(F)F)c(=O)n1 | MCF7 | MTT | 2.5 µg/mL, 24 h | viability | 51.3% |
| CCCCCCCCC(=O)OC[C@H]1O[C@@](C#N)(c2ccc3c(N)ncnn23)[C@H](O)[C@@H]1O | HEp-2 | CCK-8 | 5 days | CC50 | 45.5 µM |
| CC(C)(C)c1cc([N+](=O)[O-])cc(C=O)c1O | TZM-bl | resazurin |  | CC50 | > 12.5 µM |
| N#C[C@@]1(c2ccc3c(N)ncnn23)O[C@H](COC(=O)C2CCC(F)CC2)[C@@H](O)[C@H]1O (some centres unmarked) | HEp-2 | CCK-8 | 5 days | CC50 | 53.3 µM |
| O=C1CCC(N2C(=O)c3cccc(NCc4cn(Cc5ccc(-c6nc7cc(-c8ccccc8)ccn7c6Nc6ccc(C(=O)O)cc6)cc5)nn4)c3C2=O)C(=O)N1 (centres unmarked) | MCF7 |  | 72 h | CC50 | 105 µM |
